The record followed here is ChEMBL document CHEMBL1123529, “Analogues of substance P. Peptides containing D-amino acid residues in various positions of substance P and displaying agonist or receptor selective antagonist effects” (1986).

The nature of experiment [1]: In vitro antagonistic activity against Substance P on guinea pig ileum at concentration of 10 uM. It is filed as functional, Cavia porcellus. Put shortly:
(§1)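 Dose-response curves used a 3-min cycle with 1-min contact and washout, with SP or SP(6-11)-hexapeptide as agonist. Dose ratio is the agonist EC50 with antagonist divided by the EC50 alone. At least two preparations per compound; ratios under 2 were considered insignificant.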

A short description of experiment [2]: In vitro antagonistic activity against Substance P(6-11) in guinea pig ileum at concentration of 10 uM. It is filed as functional, Cavia porcellus. Summed up: as §1
Experiment [3] has as its target Substance-P receptor (Cavia porcellus) (UniProt P30547). Kind of experiment: Evaluated in vitro for percent agonist activity in guinea pig ileum (substance P receptor). It is filed as functional, tissue-based.
The target is the same in experiment [4]. Kind of experiment: Antagonistic activity against Substance P(6-11) receptor in guinea pig ileum at concentration of 5 uM. Type of experiment: functional, tissue-based. Summed up:
(§2)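 Distal ileum from Dunkin-Hartley guinea pigs (300-350 g, both sexes) in a Krebs organ bath at 37 °C, gassed with 95% O2/5% CO2. Agonist (SP or SP(6-11)) dose-response curves run on a 3-min cycle with 1-min contact, with and without antagonist. Dose ratio = agonist EC50 with antagonist / EC50 alone. At least two preparations per compound; ratios below 2 taken as insignificant.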

Experiment [5] shares this target. Kind of experiment: Antagonistic activity against Substance P receptor in guinea pig ileum at concentration of 5 uM. It is filed as functional, tissue-based. Put shortly: as §2

“And” between values parts separate entries of the source, which are not always exact repeats. Identical values can stand only once.

Chain of Substance-P receptor (Cavia porcellus) (P30547 whole entry): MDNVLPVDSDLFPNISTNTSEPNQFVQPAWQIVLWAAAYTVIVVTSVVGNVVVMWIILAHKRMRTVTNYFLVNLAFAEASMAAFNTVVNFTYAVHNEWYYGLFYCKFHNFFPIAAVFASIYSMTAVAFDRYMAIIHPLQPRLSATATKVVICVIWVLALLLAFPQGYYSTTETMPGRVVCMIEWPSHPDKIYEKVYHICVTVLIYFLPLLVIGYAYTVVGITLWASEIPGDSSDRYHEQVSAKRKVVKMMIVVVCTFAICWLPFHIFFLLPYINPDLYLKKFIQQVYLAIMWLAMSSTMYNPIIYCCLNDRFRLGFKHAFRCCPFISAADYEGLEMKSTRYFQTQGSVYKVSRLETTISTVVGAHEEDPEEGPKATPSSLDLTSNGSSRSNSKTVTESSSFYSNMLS

Regarding `CSCC[C@@H](NC(=O)[C@H](CC(C)C)NC(=O)[C@@H](Cc1c[nH]c2ccccc12)NC(=O)[C@@H](Cc1c[nH]c2ccccc12)NC(=O)[C@@H](Cc1c[nH]c2ccccc12)NC(=O)[C@H](CCC(N)=O)NC(=O)[C@H](CCC(N)=O)NC(=O)[C@@H]1CCCN1C(=O)[C@H](CCCCNC(=O)OCc1ccccc1)NC(=O)[C@@H]1CCCN1C(=O)[C@H](CCCN=C(N)N)NC(=O)OCc1ccccc1)C(=O)O`, in experiment [1], the Activity is recorded as <2 dose ratio. Take `COC(=O)[C@@H](CCSC)NC(=O)[C@H](CC(C)C)NC(=O)[C@@H](Cc1c[nH]c2ccccc12)NC(=O)[C@@H](Cc1c[nH]c2ccccc12)NC(=O)[C@@H](Cc1c[nH]c2ccccc12)NC(=O)[C@H](CCC(N)=O)NC(=O)[C@H](CCC(N)=O)NC(=O)[C@@H]1CCCN1C(=O)[C@H](CCCCN)NC(=O)[C@@H]1CCCN1C(=O)[C@@H](N)CCCN=C(N)N`: the Activity in experiment [1] was 3.9 dose ratio and 7.2 dose ratio; in experiment [2] it was 9.9 dose ratio. In turn, `CSCC[C@H](NC(=O)[C@H](CC(C)C)NC(=O)CNC(=O)[C@H](Cc1ccccc1)NC(=O)[C@H](Cc1ccccc1)NC(=O)[C@H](CCC(N)=O)NC(=O)[C@H](CCC(N)=O)NC(=O)C1CCCN1C(=O)[C@H](CCCCN)NC(=O)C1CCCN1C(=O)[C@@H](N)CCCN=C(N)N)C(N)=O` (stereo in doubt) gave an SP in experiment [3] of 15%. For the molecule `COC(=O)[C@H](CCSC)NC(=O)[C@H](CC(C)C)NC(=O)CNC(=O)[C@H](Cc1ccccc1)NC(=O)[C@H](Cc1ccccc1)NC(=O)[C@H](NC(=O)[C@H](NC(=O)[C@@H]1CCCN1C(=O)[C@H](CCCCNC(=O)OCc1ccccc1)NC(=O)[C@@H]1CCCN1C(=O)[C@H](CCCN=C(N)N)NC(=O)OCc1ccccc1)C(C)C)C(C)C`, the Activity in experiment [1] and in experiment [2] was <2 dose ratio each time.

Take `COC(=O)[C@@H](CCSC)NC(=O)[C@H](CC(C)C)NC(=O)CNC(=O)[C@H]1CCCN1C(=O)[C@H]1CCCN1C(=O)[C@H](CCC(N)=O)NC(=O)[C@H](CCC(N)=O)NC(=O)[C@@H]1CCCN1C(=O)[C@H](CCCCNC(=O)OCc1ccccc1)NC(=O)[C@@H]1CCCN1C(=O)[C@H](CCCN=C(N)N)NC(=O)OCc1ccccc1`: the Activity in experiment [1] and in experiment [2] was <2 dose ratio throughout. In addition, the SP in experiment [3] was < 0.0001%. `COC(=O)[C@H](CCSC)NC(=O)[C@H](CC(C)C)NC(=O)CNC(=O)[C@H](Cc1ccccc1)NC(=O)[C@H](Cc1ccccc1)NC(=O)[C@H](CCC(N)=O)NC(=O)[C@H](CCC(N)=O)NC(=O)C1CCCN1C(=O)[C@H](CCCCNC(=O)OCc1ccccc1)NC(=O)C1CCCN1C(=O)[C@H](CCCN=C(N)N)NC(=O)OCc1ccccc1` (stereo in doubt) returned an SP in experiment [3] of 7%.

`CSCC[C@H](NC(=O)[C@H](CC(C)C)NC(=O)CNC(=O)[C@H](Cc1ccccc1)NC(=O)[C@H](Cc1ccccc1)NC(=O)[C@H](CCC(N)=O)NC(=O)[C@H](CCC(N)=O)NC(=O)C1CCCN1C(=O)[C@H](CCCCNC(=O)OCc1ccccc1)NC(=O)C1CCCN1C(=O)[C@H](CCCN=C(N)N)NC(=O)OCc1ccccc1)C(=O)O` (stereo in doubt) returned an SP in experiment [3] of 63%. For `COC(=O)[C@@H](CCSC)NC(=O)[C@H](CC(C)C)NC(=O)CNC(=O)[C@H](NC(=O)[C@H](NC(=O)[C@H](CCC(N)=O)NC(=O)[C@H](CCC(N)=O)NC(=O)[C@@H]1CCCN1C(=O)[C@H](CCCCNC(=O)OCc1ccccc1)NC(=O)[C@@H]1CCCN1C(=O)[C@H](CCCN=C(N)N)NC(=O)OCc1ccccc1)C(C)C)C(C)C`, the Activity in experiment [1] and in experiment [2] was <2 dose ratio in each case. Regarding `COC(=O)[C@@H](CCSC)NC(=O)[C@H](CC(C)C)NC(=O)CNC(=O)[C@@H](NC(=O)[C@H](NC(=O)[C@H](CCC(N)=O)NC(=O)[C@H](CCC(N)=O)NC(=O)[C@@H]1CCCN1C(=O)[C@H](CCCCNC(=O)OCc1ccccc1)NC(=O)[C@@H]1CCCN1C(=O)[C@H](CCCN=C(N)N)NC(=O)OCc1ccccc1)C(C)C)C(C)C`, the SP in experiment [3] was < 0.0001%. Consider `COC(=O)[C@@H](CCSC)NC(=O)[C@H](CC(C)C)NC(=O)[C@@H](Cc1c[nH]c2ccccc12)NC(=O)[C@@H](Cc1c[nH]c2ccccc12)NC(=O)[C@@H](Cc1c[nH]c2ccccc12)NC(=O)[C@H](CCC(N)=O)NC(=O)[C@H](CCC(N)=O)NC(=O)[C@@H]1CCCN1C(=O)[C@H](CCCCNC(=O)OCc1ccccc1)NC(=O)[C@@H]1CCCN1C(=O)[C@@H](N)CCCN=C(N)N`, for which the Activity in experiment [1] was found to be 10 dose ratio; in experiment [2] it was 5.6 dose ratio.

`COC(=O)[C@@H](CCSC)NC(=O)[C@H](CC(C)C)NC(=O)[C@@H](Cc1c[nH]c2ccccc12)NC(=O)[C@@H](Cc1c[nH]c2ccccc12)NC(=O)[C@@H](Cc1c[nH]c2ccccc12)NC(=O)[C@H](CCC(N)=O)NC(=O)[C@H](CCC(N)=O)NC(=O)[C@@H]1CCCN1C(=O)[C@H](CCCCNC(=O)OCc1ccccc1)NC(=O)[C@@H]1CCCN1C(=O)[C@H](CCCN=C(N)N)NC(=O)OCc1ccccc1`: the Activity in experiment [1] and in experiment [2] was <2 dose ratio in each case. The molecule `COC(=O)[C@@H](CCSC)NC(=O)[C@H](CC(C)C)NC(=O)CNC(=O)[C@H](Cc1ccccc1)NC(=O)[C@H](Cc1ccccc1)NC(=O)[C@H](Cc1ccccc1)NC(=O)[C@@H](Cc1ccccc1)NC(=O)[C@@H]1CCCN1C(=O)[C@H](CCCCN)NC(=O)[C@@H]1CCCN1C(=O)[C@@H](N)CCCN=C(N)N` gave an SP in experiment [3] of 0%. Still for that read-out and setting: the result for `CSCC[C@@H](NC(=O)[C@H](CC(C)C)NC(=O)CNC(=O)[C@H](Cc1ccccc1)NC(=O)[C@H](Cc1ccccc1)NC(=O)[C@@H](NC(=O)[C@H](NC(=O)[C@@H]1CCCN1C(=O)[C@H](CCCCNC(=O)OCc1ccccc1)NC(=O)[C@@H]1CCCN1C(=O)[C@H](CCCN=C(N)N)NC(=O)OCc1ccccc1)C(C)C)C(C)C)C(=O)O` reads < 0.0001%; that for `CSCC[C@@H](NC(=O)[C@H](CC(C)C)NC(=O)CNC(=O)[C@H](Cc1ccccc1)NC(=O)[C@H](Cc1ccccc1)NC(=O)[C@@H](NC(=O)[C@H](NC(=O)[C@@H]1CCCN1C(=O)[C@H](CCCCN)NC(=O)[C@@H]1CCCN1C(=O)[C@@H](N)CCCN=C(N)N)C(C)C)C(C)C)C(=O)O`, 6.4%. As to `COC(=O)[C@H](CCSC)NC(=O)[C@H](Cc1c[nH]c2ccccc12)NC(=O)[C@@H](Cc1c[nH]c2ccccc12)NC(=O)[C@H](Cc1ccccc1)NC(=O)[C@H](Cc1ccccc1)NC(=O)[C@H](CCC(N)=O)NC(=O)[C@H](CCC(N)=O)NC(=O)[C@@H]1CCCN1C(=O)[C@H](CCCCNC(=O)OCc1ccccc1)NC(=O)[C@@H]1CCCN1C(=O)[C@H](CCCN=C(N)N)NC(=O)OCc1ccccc1`, the Activity in experiment [4] and in experiment [5] was < 2 dose ratio throughout. This molecule also had an SP in experiment [3] of 0%. Turning to `COC(=O)[C@@H](CCSC)NC(=O)[C@H](CC(C)C)NC(=O)CNC(=O)[C@H](Cc1ccccc1)NC(=O)[C@H](Cc1ccccc1)NC(=O)[C@@H](NC(=O)[C@H](NC(=O)[C@@H]1CCCN1C(=O)[C@H](CCCCN)NC(=O)[C@@H]1CCCN1C(=O)[C@@H](N)CCCN=C(N)N)C(C)C)C(C)C`, the SP in experiment [3] was 0.005%. Regarding `COC(=O)[C@H](CCSC)NC(=O)[C@H](CC(C)C)NC(=O)CNC(=O)[C@H](Cc1ccccc1)NC(=O)[C@H](Cc1ccccc1)NC(=O)[C@@H](Cc1ccccc1)NC(=O)[C@@H](Cc1ccccc1)NC(=O)[C@@H]1CCCN1C(=O)[C@H](CCCCNC(=O)OCc1ccccc1)NC(=O)[C@@H]1CCCN1C(=O)[C@H](CCCN=C(N)N)NC(=O)OCc1ccccc1`, the Activity in experiment [1] and in experiment [2] was <2 dose ratio throughout.

As to `COC(=O)[C@@H](CCSC)NC(=O)C(Cc1ccccc1)NC(=O)C(Cc1ccccc1)NC(=O)C(Cc1ccccc1)NC(=O)C(Cc1ccccc1)NC(=O)[C@H](CCC(N)=O)NC(=O)[C@H](CCC(N)=O)NC(=O)[C@@H]1CCCN1C(=O)[C@H](CCCCNC(=O)OCc1ccccc1)NC(=O)[C@@H]1CCCN1C(=O)[C@H](CCCN=C(N)N)NC(=O)OCc1ccccc1` (stereo in doubt), the Activity in experiment [1] and in experiment [2] was <2 dose ratio each time. Further, in experiment [3], the SP was < 0.0001%. Regarding `CSCC[C@H](NC(=O)[C@H](CC(C)C)NC(=O)CNC(=O)[C@H](Cc1ccccc1)NC(=O)[C@H](Cc1ccccc1)NC(=O)[C@H](NC(=O)[C@H](NC(=O)[C@@H]1CCCN1C(=O)[C@H](CCCCNC(=O)OCc1ccccc1)NC(=O)[C@@H]1CCCN1C(=O)[C@H](CCCN=C(N)N)NC(=O)OCc1ccccc1)C(C)C)C(C)C)C(=O)O`, the Activity in experiment [1] and in experiment [2] was <2 dose ratio each time. `COC(=O)[C@H](CCSC)NC(=O)[C@H](CC(C)C)NC(=O)CNC(=O)[C@H](Cc1ccccc1)NC(=O)[C@H](Cc1ccccc1)NC(=O)[C@@H](Cc1ccccc1)NC(=O)[C@@H](Cc1ccccc1)NC(=O)[C@@H]1CCCN1C(=O)[C@H](CCCCN)NC(=O)[C@@H]1CCCN1C(=O)[C@@H](N)CCCN=C(N)N`: the Activity in experiment [1] and in experiment [2] was <2 dose ratio each time. Take `COC(=O)[C@@H](CCSC)NC(=O)[C@H](CC(C)C)NC(=O)CNC(=O)[C@H](Cc1ccccc1)NC(=O)[C@H](Cc1ccccc1)NC(=O)[C@@H]1CCCN1C(=O)[C@H]1CCCN1C(=O)[C@@H]1CCCN1C(=O)[C@H](CCCCN)NC(=O)[C@@H]1CCCN1C(=O)[C@@H](N)CCCN=C(N)N`: the SP in experiment [3] was found to be 0.066%.

In the case of `COC(=O)[C@@H](CCSC)NC(=O)[C@H](CC(C)C)NC(=O)CNC(=O)[C@H](Cc1ccccc1)NC(=O)[C@H](Cc1ccccc1)NC(=O)[C@H](Cc1ccccc1)NC(=O)[C@@H](Cc1ccccc1)NC(=O)[C@@H]1CCCN1C(=O)[C@H](CCCCNC(=O)OCc1ccccc1)NC(=O)[C@@H]1CCCN1C(=O)[C@H](CCCN=C(N)N)NC(=O)OCc1ccccc1`, in experiment [3], the SP is < 0.0001%.
